The record followed here is ChEMBL document CHEMBL1154440, “Design and synthesis of 2-(2,6-dibromophenyl)-3-heteroaryl-1,3-thiazolidin-4-ones as anti-HIV agents” (Eur J Med Chem, 2008).

The CC50 is the concentration that lowers cell viability or growth by half. Read a low CC50 as greater toxicity to the cells. As a reminder, the EC50 is the concentration needed to bring the measured effect to its halfway point. By inhibition is commonly meant the percentage by which the read-out fell short of the control. Read a high inhibition as strong suppression.

Active and inactive are the calls of the source. The rule behind the calls is not given here.

Tested on in one data set: not listed separately
As to the kind of experiment: Cytotoxicity against human MT4 cells by MTT assay.
Conditions: not given
Type of data set: cell-based. The method, boiled down: (§1)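 CC50 was measured in parallel with the antiviral assays. It is the compound concentration that reduced by 50% the number of viable cells in mock-infected MT-4 or CEM cultures.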
Background: Tetrazolium assays rely on reduction of a dye to a coloured formazan, in cell work by metabolically active cells.
Take `Cc1cccc(N2C(=O)CSC2c2c(Br)cccc2Br)n1` (configuration not stated): half-maximal cytotoxicity (CC50) was put at 233 µM.

For `Cc1ccnc(N2C(=O)CSC2c2c(Br)cccc2Br)n1` (configuration not stated), half-maximal cytotoxicity (CC50) was put at 33.9 µM. Compared with the last compound, the CC50 is about 6.9-fold lower.

For the compound `Cc1nc(N2C(=O)CSC2c2c(Br)cccc2Br)nc(C)c1C` (configuration not stated), the midpoint of cytotoxicity, the CC50, lay at 227 µM.

Turning to `O=C1CSC(c2c(Br)cccc2Br)N1Cc1cccs1` (configuration not stated), the CC50 is 34.6 µM. This CC50 is about 6.6-fold lower than that of the compound before.

`O=C1CSC(c2c(Br)cccc2Br)N1c1nccs1` (configuration not stated): half-maximal cytotoxicity (CC50) was put at 109 µM.

Consider `O=C1CSC(c2c(Br)cccc2Br)N1c1cccc(C(F)(F)F)n1` (configuration not stated), for which it took 30 µM to reach half-maximal cytotoxicity (CC50).

Tested on in a further data set: not listed separately
As to the kind of experiment: Cytotoxicity against human CEM cells by MTT assay. Type of data set: cell-based. The note with it: CEM cells (CCRF-CEM). The method, boiled down:
as §1
`Cc1cccc(N2C(=O)CSC2c2c(Br)cccc2Br)n1` (configuration not stated) came in with a 50% cytotoxic concentration (CC50) of 233 µM.

The compound `Cc1ccnc(N2C(=O)CSC2c2c(Br)cccc2Br)n1` (configuration not stated) displayed a 50% cytotoxic concentration (CC50) of 36.3 µM.

As to `Cc1nc(N2C(=O)CSC2c2c(Br)cccc2Br)nc(C)c1C` (configuration not stated), the 50% cytotoxic concentration (CC50) was > 273 µM.

As to `O=C1CSC(c2c(Br)cccc2Br)N1Cc1cccs1` (configuration not stated), the CC50 came out at 35.6 µM.

In turn, `O=C1CSC(c2c(Br)cccc2Br)N1c1nccs1` (configuration not stated) came in with a cytotoxic concentration (CC50) of 109 µM.

`O=C1CSC(c2c(Br)cccc2Br)N1c1cccc(C(F)(F)F)n1` (configuration not stated) registered a half-maximal cytotoxic concentration (CC50) of 29.8 µM. Against the preceding compound, the CC50 is about 3.7-fold lower.

For the next data set, the system named is Human immunodeficiency virus 1. As to the kind of experiment: Antiviral activity against HIV1 3B replication in human CEM cells assessed as inhibition of virus-induced syncytium formation after 4 days. The note with it: Human immunodeficiency virus 1, 3B, CCRF-CEM, 96 h.
Take `Cc1cccc(N2C(=O)CSC2c2c(Br)cccc2Br)n1` (configuration not stated): the EC50 was determined as 80 nM.

Regarding `Cc1ccnc(N2C(=O)CSC2c2c(Br)cccc2Br)n1` (configuration not stated), the EC50 came to 40 nM.

In the case of `Cc1nc(N2C(=O)CSC2c2c(Br)cccc2Br)nc(C)c1C` (configuration not stated), the EC50 worked out at 60 nM.

Turning to `O=C1CSC(c2c(Br)cccc2Br)N1Cc1cccs1` (configuration not stated), the EC50 is 600 nM.

`O=C1CSC(c2c(Br)cccc2Br)N1c1nccs1` (configuration not stated): the EC50 turned out to be 560 nM.

As for `O=C1CSC(c2c(Br)cccc2Br)N1c1cccc(C(F)(F)F)n1` (configuration not stated), the EC50 came out at 3960 nM.

Another data set has as its system Human immunodeficiency virus 2. The experiment in a line: Antiviral activity against HIV2 ROD replication in human MT4 cells assessed as inhibition of virus-induced cytopathic effect at subtoxic concentration after 5 days by tetrazolium-based colorimetric assay. The data set is classed as functional, organism-based.
Conditions: not given
In general terms: Cytopathic effects are the visible damage that an infection or toxin causes in cultured cells.
On to `Clc1cccc(Cl)c1C1SCc2nc3ccccc3n21` (configuration not stated), for which the result was inactive.

As for `Fc1cccc(F)c1C1SCc2nc3ccccc3n21` (configuration not stated) [THIAZOLOBENZIMIDAZOLE], the outcome was inactive.

Take `Cc1cccc(N2C(=O)CSC2c2c(Br)cccc2Br)n1` (configuration not stated): the outcome was inactive.

Regarding `Cc1ccnc(N2C(=O)CSC2c2c(Br)cccc2Br)n1` (configuration not stated), the result was inactive.

Take `Cc1nc(N2C(=O)CSC2c2c(Br)cccc2Br)nc(C)c1C` (configuration not stated): the result was inactive.

`O=C1CSC(c2c(Br)cccc2Br)N1Cc1cccs1` (configuration not stated): the outcome was inactive.

On to `O=C1CSC(c2c(Br)cccc2Br)N1c1nccs1` (configuration not stated), for which the outcome was inactive.

On to `O=C1CSC(c2c(Br)cccc2Br)N1c1cccc(C(F)(F)F)n1` (configuration not stated), for which the outcome was inactive.

Tested on in the next data set: not listed separately
The experiment in a line: Selectivity index, ratio of CC50 for human CEM cells to EC50 for HIV1 3B. Type of data set: toxicity, cell-based, CCRF-CEM. The settings on record: read-out: Ratio CC50/EC50.
Regarding `Fc1cccc(F)c1C1SCc2nc3ccccc3n21` (configuration not stated) [THIAZOLOBENZIMIDAZOLE], the selectivity ratio stood at 45.

On to `Cc1cccc(N2C(=O)CSC2c2c(Br)cccc2Br)n1` (configuration not stated), for which the selectivity ratio stood at 2950.

For the compound `Cc1ccnc(N2C(=O)CSC2c2c(Br)cccc2Br)n1` (configuration not stated), the selectivity ratio turned out to be 930.

For the compound `Cc1nc(N2C(=O)CSC2c2c(Br)cccc2Br)nc(C)c1C` (configuration not stated), the selectivity ratio is > 5020.

On to `O=C1CSC(c2c(Br)cccc2Br)N1Cc1cccs1` (configuration not stated), for which the selectivity ratio was found to be 59.

As for `O=C1CSC(c2c(Br)cccc2Br)N1c1nccs1` (configuration not stated), the selectivity ratio was found to be 194.

`O=C1CSC(c2c(Br)cccc2Br)N1c1cccc(C(F)(F)F)n1` (configuration not stated): the selectivity ratio was found to be 8.

Another data set deals with Human immunodeficiency virus type 1 reverse transcriptase (Human immunodeficiency virus 1) (UniProt Q72547). The experiment in a line: Inhibition of HIV1 reverse transcriptase at 100 ug/ml after 1 hr by microtiter plate ELISA.
Conditions: not given
The method, boiled down:
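Nonradioactive kit ELISA. HIV-1 RT, template/primer and biotin- and DIG-labelled dNTPs were incubated in lysis buffer with or without inhibitor for 1 h at 37 °C. Product was captured on streptavidin and detected with anti-DIG-peroxidase and ABTS substrate. Absorbance at 405 nm is proportional to RT activity.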
(In general: In an ELISA, binding on a coated surface is turned into a signal by an enzyme label.)
Turning to `Cc1cccc(N2C(=O)CSC2c2c(Br)cccc2Br)n1` (configuration not stated), the inhibition was 79.5%.

Consider `Cc1ccnc(N2C(=O)CSC2c2c(Br)cccc2Br)n1` (configuration not stated), for which the inhibition turned out to be 100%.

`Cc1nc(N2C(=O)CSC2c2c(Br)cccc2Br)nc(C)c1C` (configuration not stated): the inhibition was found to be 100%.

On to `O=C1CSC(c2c(Br)cccc2Br)N1Cc1cccs1` (configuration not stated), for which the inhibition is 84.3%.

As to `Cc1cc(C)nc(N2C(=O)CSC2c2c(Br)cccc2Br)n1` (configuration not stated), the inhibition worked out at 100%.

For `O=C1CSC(c2c(Br)cccc2Br)N1c1nccs1` (configuration not stated), the inhibition is 69.5%.

`O=C1CSC(c2c(Br)cccc2Br)N1c1cccc(C(F)(F)F)n1` (configuration not stated) displayed an inhibition of 23.9%.

For another data set, the system named is Human immunodeficiency virus 2. As to the kind of experiment: Antiviral activity against HIV2 ROD replication in human CEM cells assessed as inhibition of virus-induced syncytium formation at subtoxic concentration after 4 days. The note with it: CCRF-CEM.
As to `Clc1cccc(Cl)c1C1SCc2nc3ccccc3n21` (configuration not stated), the outcome was inactive.

Turning to `Fc1cccc(F)c1C1SCc2nc3ccccc3n21` (configuration not stated) [THIAZOLOBENZIMIDAZOLE], the outcome was inactive.

For the compound `Cc1cccc(N2C(=O)CSC2c2c(Br)cccc2Br)n1` (configuration not stated), the result was inactive.

In the case of `Cc1ccnc(N2C(=O)CSC2c2c(Br)cccc2Br)n1` (configuration not stated), the outcome was inactive.

As for `Cc1nc(N2C(=O)CSC2c2c(Br)cccc2Br)nc(C)c1C` (configuration not stated), the outcome was inactive.

Turning to `O=C1CSC(c2c(Br)cccc2Br)N1Cc1cccs1` (configuration not stated), the outcome was inactive.

For the compound `O=C1CSC(c2c(Br)cccc2Br)N1c1nccs1` (configuration not stated), the result was inactive.

For the compound `O=C1CSC(c2c(Br)cccc2Br)N1c1cccc(C(F)(F)F)n1` (configuration not stated), the result was inactive.

Another data set relates to Human immunodeficiency virus 1. As to the kind of experiment: Antiviral activity against HIV1 3B replication in human MT4 cells assessed as inhibition of virus-induced cytopathic effect after 5 days by tetrazolium-based colorimetric assay. Type of data set: functional, organism-based. The settings on record: Human immunodeficiency virus 1, 3B, MT4, 120 h.
Consider `Cc1cccc(N2C(=O)CSC2c2c(Br)cccc2Br)n1` (configuration not stated), for which the EC50 stood at 90 nM.

Turning to `Cc1ccnc(N2C(=O)CSC2c2c(Br)cccc2Br)n1` (configuration not stated), the EC50 came to 40 nM.

Turning to `Cc1nc(N2C(=O)CSC2c2c(Br)cccc2Br)nc(C)c1C` (configuration not stated), the EC50 turned out to be 60 nM.

For `O=C1CSC(c2c(Br)cccc2Br)N1Cc1cccs1` (configuration not stated), the EC50 worked out at 580 nM.

Consider `O=C1CSC(c2c(Br)cccc2Br)N1c1nccs1` (configuration not stated), for which the EC50 was determined as 500 nM.

In the case of `O=C1CSC(c2c(Br)cccc2Br)N1c1cccc(C(F)(F)F)n1` (configuration not stated), the EC50 turned out to be 4560 nM.

Tested on in the next data set: not listed separately
As to the kind of experiment: Selectivity index, ratio of CC50 for human MT4 cells to EC50 for HIV1 3B. Type of data set: toxicity, cell-based. The settings on record: read-out: Ratio CC50/EC50. The method, boiled down: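 Selectivity index is CC50/EC50. CC50 comes from the viable-cell count in mock-infected MT-4 cells.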
Consider `Clc1cccc(Cl)c1C1SCc2nc3ccccc3n21` (configuration not stated), for which the selectivity ratio stood at 16.

Turning to `Fc1cccc(F)c1C1SCc2nc3ccccc3n21` (configuration not stated) [THIAZOLOBENZIMIDAZOLE], the selectivity ratio amounted to 54.5.

Consider `Cc1cccc(N2C(=O)CSC2c2c(Br)cccc2Br)n1` (configuration not stated), for which the selectivity ratio came to 2660.

For the compound `Cc1ccnc(N2C(=O)CSC2c2c(Br)cccc2Br)n1` (configuration not stated), the selectivity ratio was determined as 757.

Regarding `Cc1nc(N2C(=O)CSC2c2c(Br)cccc2Br)nc(C)c1C` (configuration not stated), the selectivity ratio was 3720.

Take `O=C1CSC(c2c(Br)cccc2Br)N1Cc1cccs1` (configuration not stated): the selectivity ratio stood at 59.

As to `O=C1CSC(c2c(Br)cccc2Br)N1c1nccs1` (configuration not stated), the selectivity ratio was 218.

Turning to `O=C1CSC(c2c(Br)cccc2Br)N1c1cccc(C(F)(F)F)n1` (configuration not stated), the selectivity ratio is 7.
